{"source": "paper PMC11224971", "about": "(The Oncologist, 2024)", "type_in_all_cases": "in vivo, human", "key": {"[1]": {"assay": "Steady-state pharmacokinetics in plasma, cycle 1 day 8", "method_in_brief": "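Plasma was sampled at steady state on cycle 1, day 8, after oral 135 mg/m²/dose BID. AUCSS was calculated by linear trapezoidal approximation through the day-8 24-hour dosing interval. The 24 h concentration was assumed equal to the predose concentration. CLSS was calculated as dose/AUCSS. Cmax, Tmax and t½ were also reported.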"}, "[2]": {"system": "relapsed or refractory advanced solid tumors harboring deleterious genetic alterations in the DDR pathway", "assay": "NCI-COG Pediatric MATCH phase II subprotocol", "conditions": "135 mg/m^2/dose BID oral", "method_in_brief": "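Relapsed/refractory pediatric solid tumors (incl. CNS, non-Hodgkin lymphoma, histiocytosis) assigned by centralized tumor sequencing showing a deleterious BRCA1/2, RAD51C/D or ATM alteration, without germline subtraction or LOH analysis. Oral tablets 135 mg/m²/dose (max 225 mg/dose) twice daily, given continuously in 28-day cycles. Primary endpoint was objective response.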"}, "[3]": {"assay": "Pediatric MATCH arm H: safety and tolerability"}}}
{"molecule": "O=C(c1cc(Cc2n[nH]c(=O)c3ccccc23)ccc1F)N1CCN(C(=O)C2CC2)CC1", "note": "[Olaparib]", "values": [{"measurement": "Clearance at steady state, mean ± SD", "setting": "[1]; dose/AUCSS, dose level 1, 135 mg/m^2 BID oral tablet, n = 3", "value": "4.1 ± 3.6", "unit": "L/h/m^2"}, {"measurement": "AUC(0-t)", "setting": "[1]; human, plasma, po, 135 mg/m2", "value": "48800 ± 27800", "unit": "ng·h/mL"}, {"measurement": "Cmax", "setting": "[1]; human, plasma, po, 135 mg/m2", "value": "7500 ± 2700", "unit": "ng/mL"}, {"measurement": "Tmax", "setting": "[1]; human, plasma, po, 135 mg/m2", "value": "1 to 4", "unit": "h"}, {"measurement": "half-life", "setting": "[1]; human, plasma, po, 135 mg/m2", "value": "5.6 ± 4.6", "unit": "h"}, {"measurement": "Objective response (complete + partial response)", "setting": "[2]; 6 patients enrolled", "value": "no responses"}, {"measurement": "Median duration assessments, OS", "setting": "[2]; 6 patients, 95% CI: 0.8-NA", "value": "2.5 months (95% CI: 0.8-NA)"}, {"measurement": "Median duration assessments, PFS", "setting": "[2]; Kaplan-Meier, 6 patients, 95% CI: 0.4-NA", "value": "1.5 months (95% CI: 0.4-NA)"}, {"measurement": "Response assessment, PD (number of patients, %)", "setting": "[2]; RECIST 1.1, 6 patients evaluated for efficacy", "value": "3 (50%)"}, {"measurement": "Dose-limiting toxicities", "setting": "[3]; 2 patients evaluable for DLT, cycle 1, 135 mg/m^2/dose BID", "value": "no dose-limiting toxicities"}, {"measurement": "Hematologic toxicity (overall)", "setting": "[3]; 6 patients evaluable for toxicity, 135 mg/m^2/dose BID", "value": "Minimal hematologic toxicity"}, {"measurement": "Patients with grade 1/2 anemia", "setting": "[3]; number of patients, 6 evaluable for toxicity", "value": 3}, {"measurement": "Allergic reaction leading to removal from study", "setting": "[3]; one patient (biallelic tumor loss of ATM), first dose, recurring upon rechallenge", "value": "acute allergic reaction (hives)"}]}
